Compound activity deposited in PubChem by several laboratories.
Most compounds without a hit are left out; they make up all but 1.4% or so of the library.
MOR-DOR ag-1: OPRM1-OPRD1 heterodimerization agonism; actives 0.3% (n = 340,000); activation, % at 9.3 µM; cells, luminescence;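 further: 0% = vehicle-treated cells and 100% = reference agonist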
HTR5A ag ctr: HTR5A agonism, opioid heterodimer counter-screen; actives 0.61% (n = 340,000); HTR5A agonist assay, luminescence, cell-based; AID 504692; activation, % at 9.3 µM; in the data active means activation mostly above about 9.5%, no sharp cut-off; inactive means mostly below about 7.6%;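 further: 0% = cells with vehicle only and 100% = reference agonist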
MOR-DOR inv ag: inverse agonist of human OPRM1-OPRD1 heterodimerization; P35372+P41143; cell-based MOR-DOR heterodimer luminescence, inverse agonism; inhibition, % at 9.3 µM; actives 0.21% (n = 340,000); AID 504357; in the data active means inhibition above about 22%, passing the limit was not always enough;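 further: 0% = cells with DMSO and 100% = wells without cells with DMSO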
Arr AP2 block: inhibitors of human beta-arrestin and AP2 interaction. FITC-arrestin peptide / GST-AP2 beads, flow cytometry; AP2 beta2 appendage carries R879A mutation. AID 504490. inhibition, % at 10 µM. actives 0.31% (n = 340,000);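 active means inhibition above a set limit, near 3 SD of compounds lacking own fluorescence, cut at about 54% in these data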;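 further: plate controls were DMSO wells for no effect and 5 µM unlabelled arrestin peptide for full effect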
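Measured by: flow cytometry, FL1 (488/535 nm); Material: AP2 appendage R879A on GSH beads; Evaluation: percent response; Timing: pre-incubation 12 min, peptide binding 1 h, room temperature; Also added: 50 nM FITC-arrestin peptide; Medium: PBS with 0.05% Tween 20 and 0.1% BSA.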
HTR5A inv ag: inverse agonist of human HTR5A in OPRM1-OPRD1 counter-screen; P47898; HTR5A cell line, luminescence, inverse agonism; inhibition, % at 9.3 µM; actives 0.083% (n = 340,000); in the data active means inhibition mostly above about 23%, no sharp cut-off; inactive means mostly below about 18%;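 further: 0% = cells with DMSO and 100% = no-cell wells with DMSO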
DAGLB inh: diacylglycerol lipase beta (human) inhibition | HEK293T DAGLB membrane lysate, EnzChek fluorogenic substrate | inhibition, % at 5.17 µM | actives 0.059% (n = 340,000); in the data active means inhibition above about 34%;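 further: 0% = enzyme with vehicle and 100% = wells lacking enzyme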
MOR-DOR ag-2: opioid heterodimer agonism, HTR5A counter-screen. shares compounds with HTR5A ag ctr. U2OS counter-screen cells, complementation luminescence, 3 h. activation, % at 9.3 µM. actives 13% (n = 800). AID 504913
HTR5A ag conf: HTR5A (human) agonism, confirmation. shares compounds with HTR5A ag ctr. HTR5A agonist cell assay, luminescence. activation, % at 9.3 µM. actives 17% (n = 800); in the data active means activation above about 17%;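 further: 0% = cells with vehicle only and 100% = full reference agonist response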
Starred values were filed as active, the others as inactive; . = no result given; ! = not confirmed by another sample. Unless noted, no stated cut-off is given here; in the data, active means activation above about 18%; inactive means the rest.

SMILES	MOR-DOR ag-1	HTR5A ag ctr	MOR-DOR inv ag	Arr AP2 block	HTR5A inv ag	DAGLB inh	MOR-DOR ag-2	HTR5A ag conf
COc1cccc(C(=O)NCCS(=O)(=O)N2CCN(c3ccccc3)CC2)c1OC	.	.	.	.	.	-3	.	.
CC(C)(C)c1ccc(C(=O)O/N=C(\N)c2ccccn2)cc1	9	57*	-48	-8	-138	-1	5	4
CCCN1/C(=C2/SC(=S)N(CC)C2=O)C=Cc2ccccc21	-2	-3	14	-9	2	33	.	.
COc1ccc(C(CNC(=O)c2ccccc2SC)N(C)C)cc1 (stereo unspecified)	12	1	-55	0	-2	-3	.	.
COc1ccc2[nH]c3c(c2c1)CNCC3	.	.	.	.	.	2	.	.
CC(=O)N1c2c(cc(Br)cc2S(=O)(=O)N2CCN(c3ccccn3)CC2)CC1C (stereo unspecified)	-2	4	10	7	-5	3	.	.
Cc1c(C(=O)Nc2ccncc2)sc2nc(-c3ccc(F)cc3)cn12	5	19*	-27	-2	-47	-1	7	2
O=C1C=C(c2ccccc2Oc2ccccc2)C[C@@H](c2ccc(F)cc2)C1	.	.	.	.	.	-7	.	.
C[C@@H]1CN([C@H](C)CO)S(=O)(=O)c2ccc(Br)cc2O[C@@H]1CN(C)C(=O)NC1CCCC1	.	.	.	.	.	-3	.	.
Cc1c(N=C/C=C2/N(C)c3ccccc3C2(C)C)c(=O)n(-c2ccccc2)n1C	0	22*	-1	8	-85	-2	0	29*!
COC(=O)CCC[C@H]1CC2(C[C@H](CCCO[Si](C)(C)C(C)(C)C)N1C(=O)OC(C)(C)C)OCCO2	-1	16*	5	16	-40	-5	119*	2
CCn1c(C)nc2cc(C(=O)NN=Cc3ccccc3OC(F)F)ccc21	-1	18*	6	-8	-46	-1	16	7
C[C@@H](NC(=O)c1nc[nH]c1C(=O)NCC(=O)OCc1ccccc1)c1ccccc1	1	24*	-4	-4	-64	2	3	2
CCc1cc2ccccc2nc1SCC(=O)Nc1cc(C)on1	3	26*	-15	5	-14	-7	3	4
CN(C)S(=O)(=O)c1ccc(NC(=O)Cn2nc(-c3ccc4c(c3)OCCO4)ccc2=O)cc1	-1	-2	5	18	6	-3	.	.
COC/C=C/C1=CC2=CC(=O)C(C)(OC(=O)c3cnc4ccccc4n3)C(=O)C2=CN1CCCOC(C)C (stereo unspecified)	2	18*	-9	14	-45	4	42*	0
O=C(CCl)N(c1ccc(Cl)cc1)c1c[nH]c2ccccc12	2	16*	-12	29	-27	11	1	21*
COC(=O)c1cccc(S(=O)(=O)N2CCC(C)CC2)c1	-2	4	11	5	-12	-7	.	.
CC(C(=O)Nc1nc(-c2ccc(F)cc2)cs1)N1C(=O)C2CC=CCC2C1=O (stereo unspecified)	0	-1	1	11	4	-3	.	.
O=C(C(Br)=Cc1ccccc1)c1ccccc1	0	2	2	6	-7	-4	.	.
c1ccc2c(c1)nc(N1CCOCC1)c1ccccc12	3	19*	-14	-5	4	-3	4	3
CNC(=S)Nc1ccc([N+](=O)[O-])cc1C	-1	-2	6	48	25	-3	.	.
NC(=O)c1sc2nc3c(c(-c4ccco4)c2c1N)CCCC3	1	5	-3	15	-13	3	.	.
COc1ccc(-c2csc(NC(C)c3nc4cc(C(=O)NCCCO)ccc4n3Cc3ccc(C)cc3)n2)cc1 (stereo unspecified)	-1	30*	4	4	-143	4	0	38*
CC1Cc2ccccc2N1C(=O)COC(=O)c1n[nH]c(=O)c2ccccc12 (stereo unspecified)	-2	40*	7	17	-97	-1	6	1
COc1ccc(N2CCN(C(=O)C(=O)c3cn(CC(=O)N4CCCC4)c4ccccc34)CC2)cc1	.	.	.	.	.	0	.	.
